# Assay outcomes (PubChem BioAssay)
# pCIP destab = p/CIP-EGFP fusion destabilizers, primary screen, fluorescence, F442A cells; Q05BA5; 16 h; decrease of EGFP signal, % at 10 µM; hit rate 0.01% among 290,000;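 active = EGFP signal decrease of at least 30% at 10 µM or well 3 SD below plate mean, unless failing retest; inactive = the rest, including hits failing retest or dose response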
# Target sequence (Q05BA5 1-1403): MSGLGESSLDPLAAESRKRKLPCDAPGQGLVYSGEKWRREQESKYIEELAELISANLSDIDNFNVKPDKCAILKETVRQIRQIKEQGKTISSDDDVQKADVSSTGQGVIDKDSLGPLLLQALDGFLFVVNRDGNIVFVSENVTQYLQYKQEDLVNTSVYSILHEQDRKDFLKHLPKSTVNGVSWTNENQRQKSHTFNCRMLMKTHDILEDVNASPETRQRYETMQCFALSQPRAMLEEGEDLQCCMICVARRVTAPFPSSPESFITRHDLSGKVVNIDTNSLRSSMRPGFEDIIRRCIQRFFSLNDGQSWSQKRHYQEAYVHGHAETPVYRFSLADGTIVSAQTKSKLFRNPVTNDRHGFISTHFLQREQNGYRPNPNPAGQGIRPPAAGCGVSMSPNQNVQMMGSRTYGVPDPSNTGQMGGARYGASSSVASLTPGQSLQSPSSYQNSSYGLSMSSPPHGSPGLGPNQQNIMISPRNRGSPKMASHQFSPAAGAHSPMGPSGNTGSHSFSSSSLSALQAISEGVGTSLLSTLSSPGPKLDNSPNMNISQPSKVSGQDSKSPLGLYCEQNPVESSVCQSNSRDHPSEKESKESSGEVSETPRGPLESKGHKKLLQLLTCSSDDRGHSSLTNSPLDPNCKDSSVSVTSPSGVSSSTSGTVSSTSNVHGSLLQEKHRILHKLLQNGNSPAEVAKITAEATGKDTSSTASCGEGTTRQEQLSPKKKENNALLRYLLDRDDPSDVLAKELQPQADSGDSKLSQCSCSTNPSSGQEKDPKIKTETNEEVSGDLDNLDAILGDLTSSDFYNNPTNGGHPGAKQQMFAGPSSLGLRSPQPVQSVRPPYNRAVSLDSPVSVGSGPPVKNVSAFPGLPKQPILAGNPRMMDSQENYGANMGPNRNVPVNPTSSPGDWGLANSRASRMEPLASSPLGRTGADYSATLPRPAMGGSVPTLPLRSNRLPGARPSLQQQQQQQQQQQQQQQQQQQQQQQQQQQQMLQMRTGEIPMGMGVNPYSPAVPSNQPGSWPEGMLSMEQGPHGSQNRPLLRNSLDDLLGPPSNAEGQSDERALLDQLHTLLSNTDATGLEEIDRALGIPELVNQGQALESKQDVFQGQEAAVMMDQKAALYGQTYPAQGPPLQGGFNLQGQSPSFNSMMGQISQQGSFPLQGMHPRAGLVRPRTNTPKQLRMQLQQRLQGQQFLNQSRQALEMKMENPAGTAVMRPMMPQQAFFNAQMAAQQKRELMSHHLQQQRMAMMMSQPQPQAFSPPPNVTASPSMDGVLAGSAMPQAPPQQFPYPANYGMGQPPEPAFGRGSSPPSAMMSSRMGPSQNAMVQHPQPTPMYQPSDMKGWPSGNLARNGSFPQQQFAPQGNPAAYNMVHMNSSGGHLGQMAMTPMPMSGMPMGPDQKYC
# Runt-SMMHC FRET = inhibitors of RUNX1 Runt–CBFb-SMMHC binding, primary screen, biochemical, FRET, Cerulean-Runt, Venus-CBFb-SMMHC, uHTS; Cerulean-Runt/Venus-CBFb-SMMHC FRET ratio 530/480, 1 h; AID 1434, 2008; hit rate 0.74% among 220,000; inhibition, % at 20 µM; Runt-related transcription factor 1 (Homo sapiens) + Core-binding factor subunit beta …;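 active = mean inhibition across duplicate retests at 20 µM reaching about 50%, limit read from the data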;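 also: 0% = DMSO wells and 100% = wells with excess untagged CBFb-SMMHC; inhibitors lower the FRET ratio by blocking Runt binding to CBFb-SMMHC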
# Hck-Nef inh = inhibitors of Nef-activated human Hck kinase, primary screen, biochemical, Z-Lyte FRET, 384-well, Hck-YEEI; Tyrosine-protein kinase HCK (Homo sapiens), P08631; Recombinant Hck-YEEI plus Nef, Z-Lyte FRET kinase assay; inhibition, % at 20 µM; hit rate 0.68% among 220,000; AID 463187, 2010;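 active = Hck-Nef kinase inhibition above about 50%, limit read from the data; inactive = inhibition below that limit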;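 also: 0% = DMSO with Hck plus Nef and 100% = Hck alone without Nef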
# DSG3 Ab inh = inhibitors of pemphigus antibody binding to DSG3, primary screen, biochemical, bead-based, flow cytometry, scFv-GFP; AID 588358, 2011; hit rate 0.48% among 310,000; DSG3-coupled beads, scFv-anti-DSG3-GFP binding; stronger effect = lower value; Desmoglein-3 (Homo sapiens), P32926; binding (percent of control), % at 10 µM;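 active = binding more than 3 SD below its plate's average and above zero; inconclusive = below that plate limit but binding exactly zero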
# RanGTP-Imp inh = inhibitors of RanGTP-importin-beta interaction, primary screen, biochemical, FRET, CFP-Ran, YFP-importin-beta, homogeneous; cell-free CFP-Ran/YFP-importin-beta FRET ratio; inhibition, % (no concentration beside the values); hit rate 1.1% among 300,000;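 active = more than half of the replicate wells show a fall in the fluorescence ratio signal beyond about 16%, limit read from the data, passing the limit was not always enough; inconclusive = exactly half of the replicate wells pass the set limit; inactive = fewer than half of replicates pass the limit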;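 also: 0% = DMSO wells and 100% = Ran loaded with GDP instead of GTP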
# Runt-CBFb FRET = inhibitors of RUNX1 Runt–CBFb binding, primary screen, biochemical, FRET, Cerulean-Runt, Venus-CBFb, uHTS; Cerulean-Runt/Venus-CBFb FRET ratio 530/480, 1 h; inhibition, % at 20 µM; hit rate 0.46% among 220,000;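 active = inhibition over about 50% at 20 µM in the single-dose screen, limit read from the data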;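 also: 0% = DMSO wells and 100% = excess unlabeled CBFb competitor control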
#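 test system = Cerulean-tagged RUNX1 Runt domain (FRET donor) fusion protein | reagent = Venus-CBFb binding partner, 100 nM | incubation = protein complex preformed 1 h, compound exposure 1 h, room temperature, dark | detection = FRET fluorescence | read-out basis = loss of energy transfer signal | controls = 5 µM unlabeled CBFb as full-inhibition high control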
# An asterisk follows results filed as active; u = inconclusive; x = no result shown; + = active, no number. A selection: hits, their analogues and other compounds. The true share with any hit is near 2.1%.
SMILES,pCIP destab,Runt-SMMHC FRET,Hck-Nef inh,DSG3 Ab inh,RanGTP-Imp inh,Runt-CBFb FRET
Cc1ccc(NC(=O)NCc2ccc3[nH]c(C)cc3c2)cc1,-2,-7,17,87*,2,-1
Cc1cccc(NC(=O)CC2C(=O)NC3CCCCC3N2C(=O)c2ccccc2Cl)c1 (configuration not stated),-6,-3,8,89*,-6,1
C=CCNc1nc(NCc2ccccc2)c(C#N)c2c1CN(C)CC2,-22,65*,6,99,109*,35
CC(C)Cc1cc(CN2CCC(CO)(Cc3ccccc3)CC2)[nH]n1,3,0,1,98,2,0
Cc1cc(O)ccc1Nc1nc2ccccc2nc1Nc1ccc(O)cc1C,-10,x,1,94,37*,38
Cc1cccc(N(C)S(=O)(=O)c2nnc(NC(=O)c3ccco3)s2)c1,4,x,x,100,176*,x
CC(C)Oc1ccc(C(=O)Nc2ccc(S(=O)(=O)N3CCN(C)CC3)cc2)cc1,-2,x,x,111,5,x
COc1ccc(C2=CN(Cc3ccccc3)CCC2=O)cc1,x,x,x,100,x,x
COc1cccc(OCC(=O)N2CCCc3ccccc32)c1,0,x,x,x,-3,x
CCOC(=O)CCCN1CC(O)=C(c2nc(-c3ccc(Cl)cc3)cs2)C1=N,2,-1,28,96*,x,0
COc1ccccc1OCCNC(=O)c1ccc(NC(=O)CC2SC(N3CCCC3)=NC2=O)cc1 (configuration not stated),x,x,x,105,x,x
CN1CCc2c(sc3c2C(=O)NC(c2ccco2)N3)C1 (configuration not stated),-18,38,2,99,113*,127*
CCS(=O)(=O)Nc1ccc(-c2nc3cccnc3s2)cc1,-10,74*,+,104,2,32
O=C(O)C(=O)/C(=C\c1ccsc1)c1ccc2ccccc2n1,-2,x,x,95,20*,x
O=C(NCC1CCCO1)c1cccc(NS(=O)(=O)c2ccc(Br)cc2)c1 (configuration not stated),x,x,x,99,-2,x
Cn1nnc2sc3c(c2c1=O)CCCC3,-8,10,0,79*,7,5
O=C(O)CSc1nnc(-c2ccc(Cl)cc2Cl)n1Cc1ccccc1,1,x,x,93,4,x
CC(c1ccc(F)cc1)n1c(Cn2ncc3ccccc3c2=O)n[nH]c1=S (configuration not stated),-3,x,15,99,4,x
O=C(Oc1cccccc1=O)c1ccccc1,8,0,-1,82,63*,3
C[C@]12C=CC(=O)C=C1CC[C@@H]1C2=CC[C@]2(C)[C@@H](C(=O)CN3CCN(c4cc(N5CCCC5)nc(N5CCCC5)n4)CC3)CC[C@@H]12,x,x,x,x,65*,x
Cc1ccc(C)c(OCCn2cc(/C=C(\C#N)C(=O)NCc3ccco3)c3ccccc32)c1,0,63*,3,x,4,19
CCCN1CCc2c(sc(NC(=O)CCS(=O)(=O)c3ccccc3)c2C(=O)OC)C1,-16,x,x,x,155*,x
CCC(=O)Oc1ccc2c(c1)OC1(OC(C)=O)OC(C)CC1=C2C (configuration not stated),-3,14,157*,94,1,10
CCN1C(=O)[C@@H]2[C@@H](c3ccc(-c4ccc(C(C)=O)cc4)c(OC)c3)N3CCCC[C@@]3(C(=O)OC)[C@@H]2C1=O,x,x,x,100,1,x
Cc1cc(C)c(C)c(S(=O)(=O)N2CCN(CC(=O)Nc3ccc([N+](=O)[O-])cc3)CC2)c1C,-4,-9,1,60*,2,-6
SMILES,pCIP destab,Runt-SMMHC FRET,Hck-Nef inh,DSG3 Ab inh,RanGTP-Imp inh,Runt-CBFb FRET
CC(=O)Nc1cccc(NC(=O)c2csc(C)c2)c1,-3,x,x,101,-1,x
CCOc1ccccc1N1CCN(CC(O)COC2CCCc3ccccc32)CC1 (configuration not stated),-6,x,x,-39*,2,x
COc1ccc(S(=O)(=O)NCc2cc(-c3ccccc3Cl)no2)cc1,-5,1,19,99,-1,-2
CN(Cc1nc(Cc2ccccc2F)no1)Cc1cccc2ncccc12,-7,3,15,86,-1,-1
Cc1cc(Cl)ccc1NC(=O)CSc1n[nH]c(N)n1,x,x,x,101,x,x
Cc1ccc(S(=O)(=O)[N-]c2nc3ccccc3nc2-n2cc[n+](Cc3ccccc3)c2)cc1,-10,39,13,90,14*,19
Nc1ccc(-n2c(N)c(C(=O)NCc3ccc4c(c3)OCO4)c3nc4ccccc4nc32)cc1,x,x,7,77,1,x
Cc1ccc(-c2cc(C(=O)Nc3sc4c(c3C(=O)NCc3ccco3)CCC4)[nH]n2)c(O)c1,-19,-19,3,67,u,-8
Cc1cc(C(=O)NN)c(Cl)cc1Cl,4,1,17,92,-1,1
O=C(CC1SC(=O)N(c2ccccc2)C1=O)Nc1ccc(Br)cc1 (configuration not stated),-5,3,25,106,-3,13
N=c1c(C(=O)NC2CCCCC2)cc2c(=O)n3ccccc3nc2n1Cc1ccc(F)cc1,0,x,x,95,159*,x
COC(=O)C1CCN(C(=O)COC(=O)c2ccc3[nH]c4c(c3c2)CCCC4)CC1,x,x,x,99,x,x
NC(=O)c1nsc(C(=O)N(CCc2ccccc2)C(C(=O)NC2CCCC2)c2ccco2)c1N (configuration not stated),-4,6,0,89,89*,4
COc1ccc(NC(=O)c2cccc3c2C(=O)c2ccc(-c4ccc(F)cc4OCc4ccccc4)cc2S3(=O)=O)cc1,x,x,x,98,x,x
CC(OC(=O)c1cc2sccc2n1C)C(=O)NCc1ccc2c(c1)OCO2 (configuration not stated),-18,-3,1,69*,4,0
CN(C(=S)NC(=O)C1CC1)c1ccc(O)cc1,x,x,x,100,x,x
CCC[C@@H](NS(=O)(=O)c1ccc(C)cc1)C(=O)Oc1ccc2c3c(c(=O)oc2c1)CCC3,-9,13,24,98,1,10
O=C(NCc1cccc(Cl)c1)c1ccc(S(=O)(=O)N2CCCCC2)cc1,x,x,x,95,x,x
Cc1nc2cc(NC(=O)c3ccc(S(=O)(=O)N(C)c4ccccc4)cc3)ccc2o1,-22,x,x,118,-2,x
Cc1ccc(N(C)S(=O)(=O)c2ccc3c(c2)CC(C)N3C(=O)C2CC2)cc1 (configuration not stated),-1,x,x,98,51*,x
COc1ccc(S(=O)(=O)Nc2ccc3c(c2)C(=O)N([C@H](C)CO)C[C@H](C)[C@@H](CN(C)C(=O)Nc2ccccc2)O3)cc1,x,x,x,105,x,x
CCN(c1ccccc1)S(=O)(=O)c1ccc(Cl)c(NC(=O)c2ccc(=O)[nH]n2)c1,x,x,x,21*,x,x
CC(C)CCOC(=O)C[N+](C)(C)CCOC1CC2CCC1(C)C2(C)C (configuration not stated),2,-2,0,110,1,-3
